# “And” between values parts separate entries of the source, which are not always exact repeats. Identical values can stand only once.
# Key:
# Canis familiaris [1] = organism: Canis familiaris; test: Intracellular electrophysiology in canine Purkinje fiber measured as maximum prolongation of APD95 observed at a dose of 10 uM; type: functional, Canis lupus familiaris
# Summary of the method: (§1)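 Canine Purkinje fibers superfused at 37 ± 0.5 °C, pH 7.35–7.40 (95:5 O2/CO2), paced at 1.0 Hz (2-ms pulses, 2× diastolic threshold). Fibers stabilized up to 1 h. Intracellular microelectrode (3 M KCl) recording of APD95, 30 min exposure per concentration across 10^-8–10^-4 M. Value is concentration giving 20% APD95 prolongation, or maximum prolongation with its concentration.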
# Canis familiaris [2] = test: In vivo antiarrhythmic efficacy in anesthetized dogs; 2/2
# Canis familiaris [3] = test: In vivo antiarrhythmic efficacy in anesthetized dogs
# Canis familiaris [4] = organism: Canis familiaris; test: Compound was evaluated for intracellular electrophysiology in canine Purkinje fiber measured as concentration that caused 20% prolongation of action potential duration (APD95) at a dose range of 0.01-10 uM; NR=Not reached; type: functional; conditions: Canis lupus familiaris; summary of the method: as §1
# Canis familiaris [5] = organism: Canis familiaris; test: Intracellular electrophysiology in canine potential (Vmax) at a dose range.; type: functional; conditions: Canis lupus familiaris
# Summary of the method: (§2)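 Canine Purkinje fibers at 37 ± 0.5 °C, gassed 95:5 O2/CO2 (pH 7.35–7.40), stimulated at 1.0 Hz. Maximum upstroke velocity (Vmax) recorded by glass microelectrode after up to 1 h stabilization. Compounds tested at 10^-8–10^-4 M with 30 min exposure per concentration. Reported as maximum observed effect on Vmax and the concentration at which it occurred.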
# Canis familiaris [6] = test: Compound was evaluated for intraduodenal bioavailability in anesthetized dogs measured as mean blood pressure at a dose of 10/30 range; 6/2; type: ADME, organism-based, Canis lupus familiaris, Artery; conditions: dog, in vivo
# Summary of the method: (§3)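 Pentobarbital-anesthetized (30 mg/kg i.v.) dogs, 8–20 kg, either sex. Compound given intraduodenally as a 0.5% tragacanth suspension, usually as two doses, the second cumulative. HR, BP, FRP and conduction were measured at 15, 30 and 45 min postdose. Mean BP reported as % change from control, low dose/high dose, for each animal.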
# Canis familiaris [7] = organism: Canis familiaris; test: Compound was evaluated for intracellular electrophysiology in canine Purkinje fiber measured as concentration that caused 20% prolongation of action potential duration (APD95) at a dose range of 0.01-1 uM; type: functional, Canis lupus familiaris; summary of the method: as §1
# Canis familiaris [8] = test: Compound was evaluated for intraduodenal bioavailability in anesthetized dogs measured as mean blood pressure at a dose of 10/30 range; 8/8; type: ADME, organism-based, Canis lupus familiaris, Artery; conditions: dog, in vivo; summary of the method: as §3
# Canis familiaris [9] = organism: Canis familiaris; test: Compound was evaluated for intracellular electrophysiology in canine Purkinje fiber measured as maximum prolongation of APD95 observed at a dose of 1 uM; type: functional, Canis lupus familiaris; summary of the method: as §1
# Canis familiaris [10] = organism: Canis familiaris; test: Compound was evaluated for intracellular electrophysiology in canine potential (Vmax) at a dose of 100 uM; type: functional; conditions: Canis lupus familiaris; summary of the method: as §2
# Canis familiaris [11] = organism: Canis familiaris; test: Compound was evaluated for intracellular electrophysiology in canine Purkinje fiber measured as maximum prolongation of APD95 observed at a dose range of 100 uM; type: functional, Canis lupus familiaris; summary of the method: as §1
# Canis familiaris [12] = test: Compound was evaluated for intraduodenal bioavailability in anesthetized dogs measured as mean blood pressure at a dose of 10/30 range; 2/16; type: ADME, organism-based, Canis lupus familiaris, Artery; conditions: dog, in vivo; summary of the method: as §3
# Canis familiaris [13] = organism: Canis familiaris; test: Compound was evaluated for intracellular electrophysiology in canine potential (Vmax) at a dose range of 100 uM; type: functional; conditions: Canis lupus familiaris; summary of the method: as §2
# Canis familiaris [14] = organism: Canis familiaris; test: Intracellular electrophysiology in canine Purkinje fiber measured as concentration that caused 20% prolongation of action potential duration (APD95); type: functional, Canis lupus familiaris; summary of the method: as §1
# Canis familiaris [15] = organism: Canis familiaris; test: Compound was evaluated for intracellular electrophysiology in canine Purkinje fiber measured as maximum prolongation of APD95 observed at 10 uM; type: functional, Canis lupus familiaris; summary of the method: as §1
# Canis familiaris [16] = test: Compound was evaluated for intraduodenal bioavailability in anesthetized dogs measured as mean blood pressure at a dose of 10/30 range; 10/31; type: ADME, organism-based, Canis lupus familiaris, Artery; conditions: dog, in vivo; summary of the method: as §3
# Canis familiaris [17] = organism: Canis familiaris; test: Compound was evaluated for intracellular electrophysiology in canine potential (Vmax) at 10 uM; type: functional; conditions: Canis lupus familiaris; summary of the method: as §2
# Canis familiaris [18] = test: Compound was evaluated for intraduodenal bioavailability in anesthetized dogs measured as mean blood pressure at a dose of 3 range; type: ADME, organism-based, Canis lupus familiaris, Artery; conditions: dog, in vivo, other; summary of the method: as §3
# Canis familiaris [19] = organism: Canis familiaris; test: Compound was evaluated for intracellular electrophysiology in canine Purkinje fiber measured as concentration that caused 20% prolongation of action potential duration (APD95) at a dose range of 0.1-100 uM; type: functional, Canis lupus familiaris; summary of the method: as §1
# Canis familiaris [20] = test: Compound was evaluated for intraduodenal bioavailability in anesthetized dogs measured as mean blood pressure at a dose of 10/30 range; 19/3; type: ADME, organism-based, Canis lupus familiaris, Artery; conditions: dog, in vivo; summary of the method: as §3
# Canis familiaris [21] = organism: Canis familiaris; test: Concentration at which maximum observed effect on the action potential (Vmax) at a dose range of 0.1-100 uM occurred; 2/2; type: functional, Canis lupus familiaris
# Canis familiaris [22] = organism: Canis familiaris; test: Compound was evaluated for intracellular electrophysiology in canine Purkinje fiber measured as concentration that caused 20% prolongation of action potential duration (APD95) at a dose range of 0.01-100 uM; type: functional, Canis lupus familiaris; summary of the method: as §1
# Canis familiaris [23] = organism: Canis familiaris; test: Compound was evaluated for intracellular electrophysiology in canine Purkinje fiber measured as maximum prolongation of APD95 observed at 1 uM; type: functional, Canis lupus familiaris; summary of the method: as §1
# Canis familiaris [24] = organism: Canis familiaris; test: Compound was evaluated for intracellular electrophysiology in canine potential (Vmax) at 100 uM; type: functional; conditions: Canis lupus familiaris; summary of the method: as §2
# Canis familiaris [25] = organism: Canis familiaris; test: Compound was evaluated for intracellular electrophysiology in canine Purkinje fiber measured as concentration that caused 20% prolongation of action potential duration (APD95) at a dose range of 0.1-10 uM; type: functional, Canis lupus familiaris; summary of the method: as §1
# Canis familiaris [26] = organism: Canis familiaris; test: Compound was evaluated for intracellular electrophysiology in canine potential (Vmax) at a dose range of 0.01-10 uM; type: functional; conditions: Canis lupus familiaris; at 0.01 to 10 µM
# Summary of the method: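 Isolated cardiac fibres superfused with bicarbonate/glucose salt solution gassed 95:5 O2/CO2 (pH 7.35–7.40), 37 ± 0.5 °C. Bipolar stimulation at 1.0 Hz with 2-ms square pulses at twice diastolic threshold. Intracellular recording with 3 M KCl glass microelectrodes after up to 1 h stabilization. Each concentration (10^-8–10^-4 M) applied for 30 min. Value is the maximum Vmax effect and the concentration at which it occurred, per study.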
# Canis familiaris [27] = test: In vivo antiarrhythmic efficacy in anesthetized dogs; Inactive at 3 mg/kg
# Canis familiaris [28] = test: In vivo antiarrhythmic efficacy in anesthetized dogs; 2/3
# Canis familiaris [29] = organism: Canis familiaris; test: Compound was evaluated for intracellular electrophysiology in canine potential (Vmax) at a dose of 1 uM; type: functional, Canis lupus familiaris; conditions: at 1 µM
# Canis familiaris [30] = organism: Canis familiaris; test: Compound was evaluated for intracellular electrophysiology in canine potential (Vmax) at a dose of 10 uM; type: functional, Canis lupus familiaris; summary of the method: as §2
# Canis familiaris [31] = test: Compound was evaluated for intraduodenal bioavailability in anesthetized dogs measured as mean blood pressure at a dose of 10/30 range; 8/49; type: ADME, organism-based, Canis lupus familiaris, Artery; conditions: dog, in vivo; summary of the method: as §3
# Canis familiaris [32] = test: Compound was evaluated for intraduodenal bioavailability in anesthetized dogs measured as mean blood pressure at a dose of 10/60 range; 13/23; type: ADME, organism-based, Canis lupus familiaris, Artery; conditions: dog, in vivo; summary of the method: as §3
# Canis familiaris [33] = organism: Canis familiaris; test: Compound was evaluated for intracellular electrophysiology in canine uM; type: functional; conditions: Canis lupus familiaris; summary of the method: as §2
compound,measurement,setting,value
CCCCCCC[N+](CC)(CC)C/C=C\Cc1ccc(Cl)cc1.Cc1ccc(S(=O)(=O)[O-])cc1,APD95,Canis familiaris [1],42% and 47% and 23%
CCCCCCC[N+](CC)(CC)C/C=C\Cc1ccc(Cl)cc1.O=P([O-])(O)O,Efficacy,Canis familiaris [2],2
same,Effective dose,Canis familiaris [3],0.3 mg/kg
same,APD95,Canis familiaris [1],28% and 29% and 23%
CCCCCCC[N+](CC)(CC)C/C=C\Cc1ccccc1Cl.[Cl-],Efficacy,Canis familiaris [2],2
same,C20,Canis familiaris [4],Not reached
same,Vmax,Canis familiaris [5],Minimal
same,Bioavailabiility,Canis familiaris [6],6%
same,C20,Canis familiaris [7],<0.1 µM
same,Bioavailabiility,Canis familiaris [8],8%
same,APD95,Canis familiaris [9],72%
same,APD95,Canis familiaris [1],16%
CCN(CC)CC#CCc1ccc(Cl)cc1.Cl,C20,Canis familiaris [4],Not reached
same,Vmax,Canis familiaris [10],-34%
same,APD95,Canis familiaris [1],-6%
CCN(CC)C/C(C)=C(/C)Cc1ccc([N-]S(C)(=O)=O)cc1.[Na+],APD95,Canis familiaris [11],78%
same,Bioavailabiility,Canis familiaris [12],2%
same,Vmax,Canis familiaris [13],-13%
same,C20,Canis familiaris [14],2.2 µM
CCN(CC)C/C=C\Cc1ccc([N+](=O)[O-])cc1.Cl,APD95,Canis familiaris [15],25%
same,Bioavailabiility,Canis familiaris [16],10%
same,Vmax,Canis familiaris [17],-13%
same,C20,Canis familiaris [14],0.9 µM
CCN(CC)C/C(C)=C(/C)Cc1ccc([N+](=O)[O-])cc1.Cl,Bioavailabiility,Canis familiaris [18],9%
same,C20,Canis familiaris [19],<0.1 µM
same,Bioavailabiility,Canis familiaris [20],19%
same,Efficacy,Canis familiaris [21],2
same,APD95,Canis familiaris [15],66% and 55%
same,C20,Canis familiaris [22],0.05 µM
same,Max APD95,Canis familiaris [23],27%
same,Effective dose,Canis familiaris [3],0.1 mg/kg and 0.3 mg/kg
same,Vmax,Canis familiaris [24],-28% and -52%
same,C20,Canis familiaris [25],0.4 µM
CCCCCCC[N+](CC)(CC)CCCCc1ccc(Cl)cc1.O=P([O-])(O)O [CLOFILIUM PHOSPHATE],Vmax,Canis familiaris [26],-21%
same,Effective dose,Canis familiaris [27],0.5 mg/kg
same,Efficacy,Canis familiaris [28],2
same,Effective dose,Canis familiaris [3],0.1 mg/kg
same,APD95,Canis familiaris [29],25% and 29%
same,APD95,Canis familiaris [30],78% and 27%
same,C20,Canis familiaris [14],2 µM
same,APD95,Canis familiaris [1],29% and 46%
C[N+](C)(C)C/C=C\Cc1ccc(Cl)cc1.[Cl-],Vmax,Canis familiaris [5],Minimal
same,Bioavailabiility,Canis familiaris [31],8%
same,C20,Canis familiaris [14],0.3 µM
same,APD95,Canis familiaris [1],43%
CCCCCCC[N+](CC)(CC)C/C=C\Cc1cccc(Cl)c1Cl.Cc1ccc(S(=O)(=O)[O-])cc1,Vmax,Canis familiaris [5],Minimal
same,Bioavailabiility,Canis familiaris [32],13%
same,C20,Canis familiaris [14],2 µM
same,APD95,Canis familiaris [1],35%
CC[N+](CC)(CC)CC#CCc1ccc(Cl)cc1.[I-],Vmax,Canis familiaris [33],-6%
same,C20,Canis familiaris [14],0.3 µM
same,APD95,Canis familiaris [1],53%
CCCCCCC[N+](CC)(CC)C/C=C\Cc1ccc(Br)cc1.O=P([O-])(O)O,Efficacy,Canis familiaris [2],2
same,Vmax,Canis familiaris [5],Minimal
same,Effective dose,Canis familiaris [3],1 mg/kg and 3 mg/kg
same,C20,Canis familiaris [14],5.7 µM
CCCCCCC[N+](CC)(CC)C/C=C/Cc1ccc(Cl)cc1.Cc1ccc(S(=O)(=O)[O-])cc1,C20,Canis familiaris [14],<1 µM and 1.9 µM and 1.4 µM

# From ChEMBL document CHEMBL1123335, “Synthesis and class III antiarrhythmic activity of (phenylbut-2-enyl)ammonium salts. Effect of conformation on activity” (J Med Chem, 1986)
